ChEMBL document CHEMBL3102706, “Natural occurrence of organofluorine and other constituents from Streptomyces sp. TC1” (J Nat Prod, 2014)
pIC50: −log10 of the molar value. Active and inactive are the calls of the source. The calls are words filed in the database; no cut-off is given here.

Legend:
[1] = system: Radical scavenging activity; assay: Antioxidant activity assessed as DPPH radical scavenging activity; type: functional
[2] = Antioxidant activity assessed as hydroxyl radical scavenging activity after 15 mins by spectrophotometric analysis; type: functional
[3] = Antioxidant activity assessed as EDTA equivalent of chelating effect after 10 mins by spectrophotometric analysis; type: functional
Method in brief: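 Ferrous-ion chelation: compounds or EDTA standard added to 2 mmol/L FeCl2 solution, then 5 mmol/L ferrozine added to start reaction. Mixture shaken vigorously and left 10 min at room temperature. Absorbance read at 562 nm. Activity expressed as mg EDTA equivalent/g.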

[4] = Antioxidant activity assessed as trolox equivalents of ABTS radical scavenging activity after 30 mins by TEAC assay; type: functional
Method in brief: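 ABTS (7 mM in water) was oxidized with 2.45 mM potassium persulfate (final) for 12–16 h in the dark at room temperature. The radical was diluted in ethanol to A734 0.700 ± 0.02 at 30 °C, then added to sample or Trolox standards (final 0–15 μM). A734 was read at 30 °C, 30 min after mixing. Results are given as μmol Trolox equivalent/g.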

[5] = Antioxidant activity assessed as superoxide radical scavenging activity by NBT reduction assay; type: functional
Albumin = Albumin (Bos taurus, UniProt P02769); assay: Binding affinity to bovine serum albumin at 25 uM by fluorescence spectra analysis; type: ADME; conditions: cattle, isolated protein
Sequence of Albumin (P02769 whole entry): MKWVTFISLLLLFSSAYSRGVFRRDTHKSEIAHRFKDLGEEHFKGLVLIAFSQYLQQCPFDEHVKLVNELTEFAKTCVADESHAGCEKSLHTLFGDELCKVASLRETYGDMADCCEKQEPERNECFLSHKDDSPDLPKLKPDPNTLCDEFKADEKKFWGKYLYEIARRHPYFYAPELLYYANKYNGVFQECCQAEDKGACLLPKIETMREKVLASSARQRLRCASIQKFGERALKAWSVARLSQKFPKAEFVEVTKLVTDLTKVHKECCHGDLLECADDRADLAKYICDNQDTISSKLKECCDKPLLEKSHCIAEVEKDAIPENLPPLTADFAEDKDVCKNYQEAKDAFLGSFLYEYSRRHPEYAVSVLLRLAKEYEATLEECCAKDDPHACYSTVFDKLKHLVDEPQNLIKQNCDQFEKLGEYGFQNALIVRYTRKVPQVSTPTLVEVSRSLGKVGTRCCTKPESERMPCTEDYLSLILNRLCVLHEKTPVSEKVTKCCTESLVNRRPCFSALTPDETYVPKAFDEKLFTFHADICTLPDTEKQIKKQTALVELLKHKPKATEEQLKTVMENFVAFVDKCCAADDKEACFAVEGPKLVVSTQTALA

HeLa = assay: Cytotoxicity against human HeLa cells; type: functional, cell-based
DNA [6] = assay: Displacement of ethidium bromide from calf thymus DNA by spectrometric analysis; type: nucleic-acid assay; conditions: Bos taurus
Method in brief: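 Competitive EtBr displacement from CT-DNA monitored by emission spectroscopy. Kq taken as slope of I0/I versus [Q]. Kapp obtained from KEB[EB] = Kapp[compound], using compound concentration giving 50% loss of EB fluorescence, KEB = 1.0 × 10^7 M−1, [EB] = 5 μM.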

DNA [7] = assay: Binding affinity to calf thymus DNA by absorption titration; conditions: Bos taurus
HCT-116 = assay: Cytotoxicity against human HCT116 cells; type: functional, cell-based
AGS = assay: Cytotoxicity against human AGS cells; type: functional, cell-based

Row | SMILES | pIC50 [1] | pIC50 [2] | Activity [3] [mg/g] | Activity [4] [µmol/g] | pIC50 [5] | Activity (Albumin) | Activity (HeLa) | Kapp (DNA [6]) [×10⁵ /M] | Kq (DNA [6]) [×10⁴ /M] | Kb (DNA [7]) [×10⁴ /M] | Activity (HCT-116) | Activity (AGS)
1 | Cc1cc(C(C)(C)C)c(O)c(C(C)(C)C)c1 [BUTYLATED HYDROXYTOLUENE] | 5.35 | 4.94 | 15.4 | 6050 | 5.07 |  |  |  |  |  |  | 
2 | CC(C)C[C@H](NC(=O)[C@@H](O)C[C@H](N)CN)C(N)=O | 4.46 | 4.45 | 11.9 | 4090 | 4.46 | Active | inactive | 0.13 | 0.26 | 2.36 | inactive | inactive
3 | C[C@@H]1O[C@@H](OC[C@H]2O[C@@H](Oc3c(-c4ccc(O)c(O)c4)oc4cc(O)cc(O)c4c3=O)[C@H](O)[C@@H](O)[C@@H]2O)[C@H](O)[C@H](O)[C@H]1O [RUTIN] | 5.33 | 4.71 | 18.5 | 10100 | 5.33 |  |  |  |  |  |  | 
4 | C=CCC(CC=C)(CC=C)c1ccc(CCCCCCCCC)cc1O | 4.83 | 4.51 | 8.4 | 4020 | 4.48 | Active | inactive | 0.34 | 0.68 | 2.23 | inactive | inactive
5 | CC(C)(C)c1cc(CCC(=O)O)cc(C(C)(C)C)c1F | 5.08 | 4.59 | 4.5 | 6740 | 5.08 | Active | inactive | 1.6 | 1.71 | 3.13 | inactive | inactive
